Here are results for 17 compounds from ChEMBL document CHEMBL1806421, “Design, synthesis and biological evaluation of urea derivatives from o-hydroxybenzylamines and phenylisocyanate as potential FabH inhibitors” (Bioorg Med Chem, 2011).

The structures appear in SMILES notation. pIC50: −log10 of the molar value. Values after ≈ are worked out from the molar mass of the structure shown.

The test system of series [1] is Escherichia coli. The experiment in a line: Antibacterial activity against Escherichia coli ATCC 35218 after 24 hrs by MTT assay. Conditions: ATCC 35218, 24 h. The format is functional. An outline of the steps:
(§1)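 MIC by MTT colorimetry in Mueller-Hinton medium. Inoculum was about 10⁵ cfu/mL, added to serial dilutions made from DMSO solutions, then incubated at 37 °C for 24 h. MTT in PBS (0.01 mol/L, pH 7.4; 2 mg/mL) was added to each well. Dye was extracted with isopropanol containing 5% 1 mol/L HCl for 12 h at room temperature, and OD was read at 550 nm.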

The test system of series [2] is Pseudomonas fluorescens. The experiment in a line: Antibacterial activity against Pseudomonas fluorescens after 24 hrs by MTT assay. The format is functional. In a few lines:
as §1

The test system of series [3] is Bacillus subtilis. Put plainly: Antibacterial activity against Bacillus subtilis after 24 hrs by MTT assay. The format is functional. An outline of the steps:
as §1

The subject of series [4] is Staphylococcus aureus. Put plainly: Antibacterial activity against Staphylococcus aureus after 24 hrs by MTT assay. In kind it is functional. An outline of the steps: as §1
Series [5] addresses T1, 3-oxoacyl-[acyl-carrier-protein] synthase 3 (Escherichia coli, UniProt C3TDZ2).
T1 sequence (C3TDZ2 whole entry): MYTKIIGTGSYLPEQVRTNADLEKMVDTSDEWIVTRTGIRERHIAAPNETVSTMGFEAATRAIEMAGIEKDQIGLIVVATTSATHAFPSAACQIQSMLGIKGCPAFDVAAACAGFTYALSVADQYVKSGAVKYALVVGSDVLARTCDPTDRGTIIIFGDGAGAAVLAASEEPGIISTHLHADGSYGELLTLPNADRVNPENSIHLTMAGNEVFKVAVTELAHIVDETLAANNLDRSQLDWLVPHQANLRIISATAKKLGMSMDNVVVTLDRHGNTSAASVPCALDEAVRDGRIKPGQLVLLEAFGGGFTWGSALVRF
Put plainly: Inhibition of Escherichia coli FabH expressed in Escherichia coli DH10B cells assessed as incorporation of 3H signal in the product after 25 mins by liquid scintillation. An outline of the steps:
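Native E. coli FabH was expressed from pET30 in DH10B and purified by Q-Sepharose, MonoQ and hydroxyapatite chromatography at 4 °C. Reaction used 20 mM Na₂HPO₄ pH 7.0, 0.5 mM DTT, holo-ACP and 1 nM FabH. It was stopped with ice-cold 50% TCA (5 min on ice) and the protein pelleted. ³H incorporation was read by liquid scintillation. Inhibitors came from DMSO stock, with final DMSO ≤2%.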

Series [6] can be described thus: Toxicity in erythrocytes assessed as hemolytic activity. In kind it is cell-based. The following applies: erythrocyte.

Regarding `O=C(Nc1ccccc1)N(Cc1cc(Br)ccc1O)c1ccc(F)cc1`, the MIC in series [1] is 1.56 µg/mL (≈ 3.76 µM); in series [2], 6.25 µg/mL (≈ 15.1 µM); in series [3] it was 6.25 µg/mL (≈ 15.1 µM); in series [4] it was 3.13 µg/mL (≈ 7.54 µM). For the same compound, in series [5], the pIC50 was 5.18. The LC30 in series [6] was greater than 10000 µg/mL.
Take `O=C(Nc1ccccc1)N(Cc1cc(Br)ccc1O)c1ccccc1Cl`: the MIC in series [1] came out at 6.25 µg/mL (≈ 14.5 µM); in series [2], 25 µg/mL (≈ 57.9 µM); in series [3], 6.25 µg/mL (≈ 14.5 µM); in series [4], 3.13 µg/mL (≈ 7.25 µM). Besides, the pIC50 in series [5] is 4.66. In addition, the LC30 in series [6] is greater than 10000 µg/mL.
With `O=C(Nc1ccccc1)N(Cc1cc(Br)ccc1O)c1ccc(Cl)cc1`, the MIC came to 1.56 µg/mL (≈ 3.61 µM) in series [1], 3.13 µg/mL (≈ 7.25 µM) in series [2], 6.25 µg/mL (≈ 14.5 µM) in series [3] and 1.56 µg/mL (≈ 3.61 µM) in series [4]. For the same compound, in series [5], the negative-log IC50 (pIC50) is 5.33. Also, the LC30 in series [6] was greater than 10000 µg/mL.
Consider `O=C(Nc1ccccc1)N(Cc1cc(Br)ccc1O)c1ccccc1Br`, for which the MIC in series [1] was determined as 12.5 µg/mL (≈ 26.3 µM); in series [2] it was 25 µg/mL (≈ 52.5 µM); in series [3], 6.25 µg/mL (≈ 13.1 µM); in series [4], 25 µg/mL (≈ 52.5 µM). For the same compound, the pIC50 in series [5] was 4.25. Moreover, in series [6], the LC30 was greater than 10000 µg/mL.
Consider `O=C(Nc1ccccc1)N(Cc1cc(Br)ccc1O)c1ccc(Br)cc1`, for which the MIC was 6.25 µg/mL (≈ 13.1 µM) in series [1], 12.5 µg/mL (≈ 26.3 µM) in series [2], 12.5 µg/mL (≈ 26.3 µM) in series [3] and 12.5 µg/mL (≈ 26.3 µM) in series [4]. Further, in series [5], the pIC50 was 4.39. Also, the LC30 in series [6] was greater than 10000 µg/mL.
For the compound `Cc1ccc(N(Cc2cc(Br)ccc2O)C(=O)Nc2ccccc2)cc1`, the MIC worked out at 50 µg/mL (≈ 122 µM) in series [1], 50 µg/mL (≈ 122 µM) in series [2], 12.5 µg/mL (≈ 30.4 µM) in series [3] and 50 µg/mL (≈ 122 µM) in series [4].
As for `COc1ccc(N(Cc2cc(Br)ccc2O)C(=O)Nc2ccccc2)cc1`, the minimal inhibitory concentration (MIC) came to 25 µg/mL (≈ 58.5 µM) in series [1], 50 µg/mL (≈ 117 µM) in series [2], 50 µg/mL (≈ 117 µM) in series [3] and 12.5 µg/mL (≈ 29.3 µM) in series [4].
As for `O=C(Nc1ccccc1)N(Cc1cc(Br)cc(Br)c1O)c1ccccc1F`, the MIC in series [1] was determined as 50 µg/mL (≈ 101 µM); in series [2], 12.5 µg/mL (≈ 25.3 µM); in series [3], 50 µg/mL (≈ 101 µM); in series [4] it was 25 µg/mL (≈ 50.6 µM).
For `O=C(Nc1ccccc1)N(Cc1cc(Br)cc(Br)c1O)c1ccc(F)cc1`, the MIC worked out at 6.25 µg/mL (≈ 12.6 µM) in series [1], 25 µg/mL (≈ 50.6 µM) in series [2], 12.5 µg/mL (≈ 25.3 µM) in series [3] and 12.5 µg/mL (≈ 25.3 µM) in series [4]. Further, in series [5], the pIC50 is 4.14. For the same compound, in series [6], the LC30 is greater than 10000 µg/mL.
As for `O=C(Nc1ccccc1)N(Cc1cc(Br)cc(Br)c1O)c1ccccc1Cl`, the MIC came out at 6.25 µg/mL (≈ 12.2 µM) in series [1], 25 µg/mL (≈ 49 µM) in series [2], 50 µg/mL (≈ 97.9 µM) in series [3] and 12.5 µg/mL (≈ 24.5 µM) in series [4]. Moreover, in series [5], the pIC50 is 4.29. For the same compound, the LC30 in series [6] was greater than 10000 µg/mL.
Take `O=C(Nc1ccccc1)N(Cc1cc(Br)cc(Br)c1O)c1ccc(Cl)cc1`: the MIC in series [1] was determined as 3.13 µg/mL (≈ 6.13 µM); in series [2] it was 12.5 µg/mL (≈ 24.5 µM); in series [3], 25 µg/mL (≈ 49 µM); in series [4], 6.25 µg/mL (≈ 12.2 µM). Besides, the pIC50 in series [5] was 5.00. Also, the LC30 in series [6] was greater than 10000 µg/mL.
As to `O=C(Nc1ccccc1)N(Cc1cc(Br)cc(Br)c1O)c1ccccc1Br`, the MIC in series [1] was 50 µg/mL (≈ 90.1 µM); in series [2], 6.25 µg/mL (≈ 11.3 µM); in series [3], 50 µg/mL (≈ 90.1 µM); in series [4], 50 µg/mL (≈ 90.1 µM).
As for `O=C(Nc1ccccc1)N(Cc1cc(Br)cc(Br)c1O)c1ccc(Br)cc1`, the MIC in series [1] stood at 12.5 µg/mL (≈ 22.5 µM); in series [2], 25 µg/mL (≈ 45 µM); in series [3], 50 µg/mL (≈ 90.1 µM); in series [4] it was 25 µg/mL (≈ 45 µM).
Regarding `Cc1ccc(N(Cc2cc(Br)cc(Br)c2O)C(=O)Nc2ccccc2)cc1`, the MIC in series [1] is 50 µg/mL (≈ 102 µM); in series [2] it was 50 µg/mL (≈ 102 µM); in series [3], 50 µg/mL (≈ 102 µM); in series [4], 6.25 µg/mL (≈ 12.8 µM).
In the case of `COc1ccc(N(Cc2cc(Br)cc(Br)c2O)C(=O)Nc2ccccc2)cc1`, the MIC in series [1] came to 12.5 µg/mL (≈ 24.7 µM); in series [2], 25 µg/mL (≈ 49.4 µM); in series [3] it was 50 µg/mL (≈ 98.8 µM); in series [4] it was 50 µg/mL (≈ 98.8 µM).
In the case of `Oc1ccc(Br)cc1CNc1ccc(Cl)cc1`, the MIC in series [1] stood at 6.25 µg/mL (≈ 20 µM); in series [2], 12.5 µg/mL (≈ 40 µM); in series [3], 25 µg/mL (≈ 80 µM); in series [4] it was 6.25 µg/mL (≈ 20 µM).
Regarding `NC[C@H]1O[C@H](O[C@H]2[C@H](O)[C@@H](O[C@H]3O[C@H](CO)[C@@H](O)[C@H](N)[C@H]3O)[C@H](N)C[C@@H]2N)[C@H](N)[C@@H](O)[C@@H]1O` [BEKANAMYCIN], the MIC in series [1] is 3.13 µg/mL (≈ 6.47 µM); in series [2], 3.13 µg/mL (≈ 6.47 µM); in series [3], 1.56 µg/mL (≈ 3.23 µM); in series [4], 1.56 µg/mL (≈ 3.23 µM).
